# Legend:
# Pseudomonas aeruginosa [1] = assay: Antimicrobial activity against Pseudomonas aeruginosa ATCC 15499 assessed as diameter of inhibition zone at 80 uM after 24 hrs by Kirby -Baur disc diffusion method; type: functional; conditions: ATCC 15499, 24 h, read-out: DIZ
# Procedure, shortened: (§1)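 Kirby-Bauer disc diffusion was used. Acetone stocks (160 µM) were serially doubled down to 80, 40 and 20 µM. 4 µL of each went onto 5 mm sterile paper discs, which were dried 30 min at 50 °C. Inoculum was 1.5 × 10⁸ CFU/mL diluted to 3 × 10² CFU/mL, and 50 µL was spread on Mueller-Hinton agar. After 24 h at 37 °C the inhibition-zone diameter was measured. Ciprofloxacin served as positive control.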
# Curvularia lunata [2] = assay: Antifungal activity against Curvularia lunata MTCC 581 assessed as zone of inhibition at 80 uM after 48 hrs by disc diffusion method; type: functional; conditions: MTCC 581, 48 h, read-out: IZ
# Procedure, shortened: (§2)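 Spores from 4-day potato dextrose agar cultures, suspended in sterile water at 1.5 × 10⁵ CFU/mL. 0.2 mL was spread on potato dextrose agar. 5 mm filter-paper discs soaked with test compound were laid on the lawn. Incubation was 48 h at 28 °C, then the inhibition zone was measured in mm. Fluconazole was the positive control and acetone the negative control.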
# Aspergillus flavus [3] = assay: Antifungal activity against Aspergillus flavus MTCC 1021 after 48 hrs; type: functional; conditions: MTCC 1021, 48 h
# Trichoderma viride [4] = assay: Antifungal activity against Trichoderma viride MTCC 1107 assessed as zone of inhibition at 20 uM after 48 hrs by disc diffusion method; type: functional; conditions: MTCC 1107, 48 h, read-out: IZ; procedure, shortened: as §2
# Escherichia coli [5] = assay: Antimicrobial activity against Escherichia coli ATCC 35218 assessed as diameter of inhibition zone at 40 uM after 24 hrs by Kirby -Baur disc diffusion method; type: functional; conditions: ATCC 35218, 24 h, read-out: DIZ; procedure, shortened: as §1
# Trichoderma viride [6] = assay: Antifungal activity against Trichoderma viride MTCC 1107 assessed as zone of inhibition at 40 uM after 48 hrs by disc diffusion method; type: functional; conditions: MTCC 1107, 48 h, read-out: IZ; procedure, shortened: as §2
# Staphylococcus aureus [7] = assay: Antimicrobial activity against Staphylococcus aureus ATCC 11632 assessed as diameter of inhibition zone at 40 uM after 24 hrs by Kirby -Baur disc diffusion method; type: functional; conditions: ATCC 11632, 24 h, read-out: DIZ; procedure, shortened: as §1
# Curvularia lunata [8] = assay: Antifungal activity against Curvularia lunata MTCC 581 after 48 hrs; type: functional; conditions: MTCC 581, 48 h
# Pseudomonas aeruginosa [9] = assay: Antimicrobial activity against Pseudomonas aeruginosa ATCC 15499 assessed as diameter of inhibition zone at 40 uM after 24 hrs by Kirby -Baur disc diffusion method; type: functional; conditions: ATCC 15499, 24 h, read-out: DIZ; procedure, shortened: as §1
# Staphylococcus aureus [10] = assay: Antimicrobial activity against Staphylococcus aureus ATCC 11632 assessed as diameter of inhibition zone at 20 uM after 24 hrs by Kirby -Baur disc diffusion method; type: functional; conditions: ATCC 11632, 24 h, read-out: DIZ; procedure, shortened: as §1
# Salmonella typhi [11] = assay: Antimicrobial activity against Salmonella typhi ATCC 23564 assessed as diameter of inhibition zone at 20 uM after 24 hrs by Kirby -Baur disc diffusion method; type: functional, Salmonella enterica subsp. enterica serovar Typhi; conditions: Salmonella enterica, ATCC 23564, 24 h; read-out: DIZ
# Bacillus cereus [12] = assay: Antimicrobial activity against Bacillus cereus MTCC 7350 assessed as diameter of inhibition zone at 80 uM after 24 hrs by Kirby -Baur disc diffusion method; type: functional; conditions: MTCC 7350, 24 h, read-out: DIZ; procedure, shortened: as §1
# Aspergillus flavus [13] = assay: Antifungal activity against Aspergillus flavus MTCC 1021 assessed as zone of inhibition at 40 uM after 48 hrs by disc diffusion method; type: functional; conditions: MTCC 1021, 48 h, read-out: IZ; procedure, shortened: as §2
# Salmonella typhi [14] = assay: Antimicrobial activity against Salmonella typhi ATCC 23564 assessed as diameter of inhibition zone at 80 uM after 24 hrs by Kirby -Baur disc diffusion method; type: functional, Salmonella enterica subsp. enterica serovar Typhi; conditions: Salmonella enterica, ATCC 23564, 24 h; read-out: DIZ
# HeLa = assay: Cytotoxicity against human HeLa cells after 24 hrs by MTT assay; type: functional, cell-based
# Procedure, shortened: (§3)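 The MTT assay seeded 5 × 10⁴ cells per well and grew them 24 h in RPMI 1640 with compound at 2.5–200 µM. Medium without cells was the blank and adriamycin the positive control. MTT was added for 4 h at 37 °C, formazan was solubilised, and absorbance was read at 570 nm. IC50 is the concentration that cuts viability 50% against untreated cells.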
# HCT-116 = assay: Cytotoxicity against human HCT116 cells after 24 hrs by MTT assay; type: functional, cell-based; procedure, shortened: as §3
# Pseudomonas aeruginosa [15] = assay: Antimicrobial activity against Pseudomonas aeruginosa ATCC 15499 after 24 hrs by broth micro serial dilution method; type: functional; conditions: ATCC 15499, 24 h
# Procedure, shortened: (§4)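 This was broth microdilution in autoclaved Mueller-Hinton broth. 150 µL of compound per well was serially diluted […], and 50 µL of test organism was added. Plates were incubated 24 h at 37 °C and optical density was read.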
# Trichoderma viride [16] = assay: Antifungal activity against Trichoderma viride MTCC 1107 after 48 hrs; type: functional; conditions: MTCC 1107, 48 h
# Aspergillus niger [17] = assay: Antifungal activity against Aspergillus niger MTCC 1108 assessed as zone of inhibition at 40 uM after 48 hrs by disc diffusion method; type: functional; conditions: MTCC 1108, 48 h, read-out: IZ; procedure, shortened: as §2
# Aspergillus niger [18] = assay: Antifungal activity against Aspergillus niger MTCC 1108 assessed as zone of inhibition at 20 uM after 48 hrs by disc diffusion method; type: functional; conditions: MTCC 1108, 48 h, read-out: IZ; procedure, shortened: as §2
# Curvularia lunata [19] = assay: Antifungal activity against Curvularia lunata MTCC 581 assessed as zone of inhibition at 20 uM after 48 hrs by disc diffusion method; type: functional; conditions: MTCC 581, 48 h, read-out: IZ; procedure, shortened: as §2
# QG-56 = assay: Cytotoxicity against human QG56 cells after 24 hrs by MTT assay; type: functional, cell-based; procedure, shortened: as §3
# Bacillus cereus [20] = assay: Antimicrobial activity against Bacillus cereus MTCC 7350 assessed as diameter of inhibition zone at 40 uM after 24 hrs by Kirby -Baur disc diffusion method; type: functional; conditions: MTCC 7350, 24 h, read-out: DIZ; procedure, shortened: as §1
# Mus musculus = assay: Antiinflammatory activity in mouse assessed as inhibition of carrageenan-induced increase in paw volume at 200 mg/kg administered 1 hr prior to carrageenan challenge measured after 3 hrs relative to control; type: functional
# Procedure, shortened: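 Mice were fasted 2 h and placed in groups of five. Controls received saline i.p. Phenylbutazone was given at 100 mg/kg i.p., curcumin at 200 mg/kg i.p., and derivatives at 200 mg/kg. After 1 h, 0.1 mL of 1% carrageenan in saline was injected subplantar into the right hind paw. Paw volume was followed by plethysmometer for 3 h, and % inhibition was calculated as (Vc − Vt)/Vc × 100.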
# HepG2 = assay: Cytotoxicity against human HepG2 cells after 24 hrs by MTT assay; type: functional, cell-based; procedure, shortened: as §3
# Pseudomonas aeruginosa [21] = assay: Antimicrobial activity against Pseudomonas aeruginosa ATCC 15499 assessed as diameter of inhibition zone at 20 uM after 24 hrs by Kirby -Baur disc diffusion method; type: functional; conditions: ATCC 15499, 24 h, read-out: DIZ; procedure, shortened: as §1
# Staphylococcus aureus [22] = assay: Antimicrobial activity against Staphylococcus aureus ATCC 11632 after 24 hrs by broth micro serial dilution method; type: functional; conditions: ATCC 11632, 24 h; procedure, shortened: as §4
# Salmonella typhi [23] = assay: Antimicrobial activity against Salmonella typhi ATCC 23564 assessed as diameter of inhibition zone at 40 uM after 24 hrs by Kirby -Baur disc diffusion method; type: functional, Salmonella enterica subsp. enterica serovar Typhi; conditions: Salmonella enterica, ATCC 23564, 24 h; read-out: DIZ
# Aspergillus flavus [24] = assay: Antifungal activity against Aspergillus flavus MTCC 1021 assessed as zone of inhibition at 80 uM after 48 hrs by disc diffusion method; type: functional; conditions: MTCC 1021, 48 h, read-out: IZ; procedure, shortened: as §2
# Aspergillus niger [25] = assay: Antifungal activity against Aspergillus niger MTCC 1108 assessed as zone of inhibition at 80 uM after 48 hrs by disc diffusion method; type: functional; conditions: MTCC 1108, 48 h, read-out: IZ; procedure, shortened: as §2
# Curvularia lunata [26] = assay: Antifungal activity against Curvularia lunata MTCC 581 assessed as zone of inhibition at 40 uM after 48 hrs by disc diffusion method; type: functional; conditions: MTCC 581, 48 h, read-out: IZ; procedure, shortened: as §2
# Aspergillus niger [27] = assay: Antifungal activity against Aspergillus niger MTCC 1108 after 48 hrs; type: functional; conditions: MTCC 1108, 48 h
# Escherichia coli [28] = assay: Antimicrobial activity against Escherichia coli ATCC 35218 after 24 hrs by broth micro serial dilution method; type: functional; conditions: ATCC 35218, 24 h; procedure, shortened: as §4
# Bacillus cereus [29] = assay: Antimicrobial activity against Bacillus cereus MTCC 7350 assessed as diameter of inhibition zone at 20 uM after 24 hrs by Kirby -Baur disc diffusion method; type: functional; conditions: MTCC 7350, 24 h, read-out: DIZ; procedure, shortened: as §1
# Escherichia coli [30] = assay: Antimicrobial activity against Escherichia coli ATCC 35218 assessed as diameter of inhibition zone at 20 uM after 24 hrs by Kirby -Baur disc diffusion method; type: functional; conditions: ATCC 35218, 24 h, read-out: DIZ; procedure, shortened: as §1
# Salmonella typhi [31] = assay: Antimicrobial activity against Salmonella typhi ATCC 23564 after 24 hrs by broth micro serial dilution method; type: functional, Salmonella enterica subsp. enterica serovar Typhi; conditions: Salmonella enterica, ATCC 23564, 24 h
# Aspergillus flavus [32] = assay: Antifungal activity against Aspergillus flavus MTCC 1021 assessed as zone of inhibition at 20 uM after 48 hrs by disc diffusion method; type: functional; conditions: MTCC 1021, 48 h, read-out: IZ; procedure, shortened: as §2
# Escherichia coli [33] = assay: Antimicrobial activity against Escherichia coli ATCC 35218 assessed as diameter of inhibition zone at 80 uM after 24 hrs by Kirby -Baur disc diffusion method; type: functional; conditions: ATCC 35218, 24 h, read-out: DIZ; procedure, shortened: as §1
# Trichoderma viride [34] = assay: Antifungal activity against Trichoderma viride MTCC 1107 assessed as zone of inhibition at 80 uM after 48 hrs by disc diffusion method; type: functional; conditions: MTCC 1107, 48 h, read-out: IZ; procedure, shortened: as §2
# Bacillus cereus [35] = assay: Antimicrobial activity against Bacillus cereus MTCC 7350 after 24 hrs by broth micro serial dilution method; type: functional; conditions: MTCC 7350, 24 h; procedure, shortened: as §4
# Staphylococcus aureus [36] = assay: Antimicrobial activity against Staphylococcus aureus ATCC 11632 assessed as diameter of inhibition zone at 80 uM after 24 hrs by Kirby -Baur disc diffusion method; type: functional; conditions: ATCC 11632, 24 h, read-out: DIZ; procedure, shortened: as §1
structure (smiles),measurement,setting,value
COc1ccc(NS(=O)(=O)c2ccc(/N=C(\C=C\c3ccc(O)c(OC)c3)CC(/C=C/c3ccc(O)c(OC)c3)=N/c3ccc(S(=O)(=O)Nc4ccc(OC)nn4)cc3)cc2)nn1,zone of inhibition at 80 µM,Pseudomonas aeruginosa [1],22 mm
same,zone of inhibition at 80 µM,Curvularia lunata [2],18 mm
same,MIC,Aspergillus flavus [3],80 µM
same,zone of inhibition at 20 µM,Trichoderma viride [4],12 mm
same,zone of inhibition at 40 µM,Escherichia coli [5],17 mm
same,zone of inhibition at 40 µM,Trichoderma viride [6],16 mm
same,zone of inhibition at 40 µM,Staphylococcus aureus [7],19 mm
same,MIC,Curvularia lunata [8],20 µM
same,zone of inhibition at 40 µM,Pseudomonas aeruginosa [9],19 mm
same,zone of inhibition at 20 µM,Staphylococcus aureus [10],11 mm
same,zone of inhibition at 20 µM,Salmonella typhi [11],14 mm
same,zone of inhibition at 80 µM,Bacillus cereus [12],22 mm
same,zone of inhibition at 40 µM,Aspergillus flavus [13],11 mm
same,zone of inhibition at 80 µM,Salmonella typhi [14],21 mm
same,IC50,HeLa,50 µM
same,IC50,HCT-116,25 µM
same,MIC,Pseudomonas aeruginosa [15],40 µM
same,MIC,Trichoderma viride [16],20 µM
same,zone of inhibition at 40 µM,Aspergillus niger [17],10 mm
same,zone of inhibition at 20 µM,Aspergillus niger [18],8 mm
same,zone of inhibition at 20 µM,Curvularia lunata [19],12 mm
same,IC50,QG-56,50 µM
same,zone of inhibition at 40 µM,Bacillus cereus [20],17 mm
same,inhibition in vivo at 200 mg/kg,Mus musculus,33.8%
same,IC50,HepG2,50 µM
same,zone of inhibition at 20 µM,Pseudomonas aeruginosa [21],12 mm
same,MIC,Staphylococcus aureus [22],40 µM
same,zone of inhibition at 40 µM,Salmonella typhi [23],19 mm
same,zone of inhibition at 80 µM,Aspergillus flavus [24],13 mm
same,zone of inhibition at 80 µM,Aspergillus niger [25],12 mm
same,zone of inhibition at 40 µM,Curvularia lunata [26],15 mm
same,MIC,Aspergillus niger [27],40 µM
same,MIC,Escherichia coli [28],40 µM
same,zone of inhibition at 20 µM,Bacillus cereus [29],13 mm
same,zone of inhibition at 20 µM,Escherichia coli [30],14 mm
same,MIC,Salmonella typhi [31],40 µM
same,zone of inhibition at 20 µM,Aspergillus flavus [32],9 mm
same,zone of inhibition at 80 µM,Escherichia coli [33],19 mm
same,zone of inhibition at 80 µM,Trichoderma viride [34],19 mm
same,MIC,Bacillus cereus [35],40 µM
same,zone of inhibition at 80 µM,Staphylococcus aureus [36],21 mm
